Measurements collected from several papers.
Target: Ephrin type-A receptor 1 (EPHA1, Homo sapiens, UniProt P21709)
One construct used (P21709 26-976): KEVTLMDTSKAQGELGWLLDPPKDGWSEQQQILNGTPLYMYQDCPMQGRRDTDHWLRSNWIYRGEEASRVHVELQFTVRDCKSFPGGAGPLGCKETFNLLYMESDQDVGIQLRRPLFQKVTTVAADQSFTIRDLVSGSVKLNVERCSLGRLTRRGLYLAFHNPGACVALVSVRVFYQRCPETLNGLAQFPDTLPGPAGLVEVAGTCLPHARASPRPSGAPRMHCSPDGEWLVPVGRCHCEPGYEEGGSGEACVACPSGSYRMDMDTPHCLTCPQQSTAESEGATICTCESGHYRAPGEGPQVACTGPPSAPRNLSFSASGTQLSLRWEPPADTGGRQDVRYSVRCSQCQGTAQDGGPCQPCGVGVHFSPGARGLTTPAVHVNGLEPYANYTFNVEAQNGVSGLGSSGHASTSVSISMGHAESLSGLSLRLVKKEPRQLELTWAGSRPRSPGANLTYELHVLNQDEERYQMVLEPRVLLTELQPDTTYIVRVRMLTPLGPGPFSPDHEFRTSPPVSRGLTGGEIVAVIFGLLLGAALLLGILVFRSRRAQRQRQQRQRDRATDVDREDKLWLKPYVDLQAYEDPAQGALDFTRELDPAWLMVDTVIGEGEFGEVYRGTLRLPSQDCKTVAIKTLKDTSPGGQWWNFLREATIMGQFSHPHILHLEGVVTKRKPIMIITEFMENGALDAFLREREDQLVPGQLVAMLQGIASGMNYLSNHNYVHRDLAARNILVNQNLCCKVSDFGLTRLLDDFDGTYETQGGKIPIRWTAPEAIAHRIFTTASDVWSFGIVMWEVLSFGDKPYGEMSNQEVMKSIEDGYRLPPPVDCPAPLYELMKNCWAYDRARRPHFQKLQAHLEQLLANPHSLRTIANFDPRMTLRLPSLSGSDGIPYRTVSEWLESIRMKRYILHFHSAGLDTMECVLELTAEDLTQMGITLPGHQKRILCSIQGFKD

| SMILES | observed | technique | tested at | remaining binding |
| --- | --- | --- | --- | --- |
| c1cncc(-c2cccc(Nc3nccc(NC4CCCCC4)n3)c2)c1 | binding | competition with immobilised ligand | 10 µM | 51% |
| N[C@H]1CCN(c2nccc(-c3cnn4ncccc34)n2)C1 | binding | – | 1 µM | 100% |
| Cc1cnc(Nc2ccc(C(=O)N3CCC(N4CCCC4)CC3)cc2)nc1-c1cc2ccccc2s1 | binding | competition with immobilised ligand | 1 µM | 3.9% |
| CC(=O)N1CCC(c2ccc(C(=O)NC(=N)N)cc2C(F)(F)F)CC1 | cell-free assay | competition with immobilised ligand | 1 µM | 100% |
| COc1ncc2cc3ccccc3nc2c1C#N | cell-free assay | competition with immobilised ligand | 5 µM | 95% |
| CN(c1nccc(-c2cnn3ncccc23)n1)C1CC1 | binding | – | 1 µM | 99% |
| Nc1ncc2c(n1)-c1c([nH]c3ccc(C#CC4CC4)cc13)CCCC2 | binding | competition with immobilised ligand | 1 µM | 89% |
| CC1CCCN1c1nccc(-c2cnn3ncccc23)n1 (centres unmarked) | binding | – | 1 µM | 96% |
| CNCc1ccccc1-c1csc([C@@H](C)Nc2nc(C)nc3cc(OC)c(OC)cc23)c1 | cell-free assay | competition with immobilised ligand | 1 µM | 79% |
| C[C@@H]1CCN(c2nccc(-c3cnn4ncccc34)n2)C1 | binding | – | 1 µM | 100% |
| CNC(=O)Nc1ccc2c(c1)CC[C@@]21OC(=O)N(CC(=O)N(Cc2ccc(F)cc2)[C@@H](C)C(F)(F)F)C1=O | cell-free assay | competition with immobilised ligand | 1 µM | 88% |
| CN(C)c1nccc(-c2cnn3ncccc23)n1 | binding | – | 1 µM | 46% |
| CC(=O)N1CCC(c2ccc(C(=O)NC3=NCCN3)cc2C(F)(F)F)CC1 | cell-free assay | competition with immobilised ligand | 1 µM | 88% |
| COc1cnc(Nc2cccc(S(N)(=O)=O)c2)nc1N1CCN(c2ccccc2)C(=O)C1 | binding | competition with immobilised ligand | 1 µM | 90% |
| O=C(NCC1CCOCC1)c1n[nH]cc1NC(=O)c1c(F)cccc1F | binding | competition with immobilised ligand | 1 µM | 100% |
| O=C(NCCCN1CCOCC1)c1ccc(Nc2nccc(-c3cc4ccccc4s3)n2)cc1 | binding | competition with immobilised ligand | 1 µM | 44% |
| Cc1nccc(COC(=O)N2C[C@@H]3[C@@H](CNC(=O)c4ccc5[nH]nnc5c4)[C@@H]3C2)n1 | cell-free assay | competition with immobilised ligand | 1 µM | 100% |
| O=C(c1ccc(Nc2ncc(Cl)c(-c3ccc(Cl)s3)n2)cc1)N1CCC(N2CCCC2)CC1 | binding | competition with immobilised ligand | 1 µM | 32% |
| CC(C)CC(=O)N1CCc2nc(-c3ccc(Br)cc3)nc(N(C)Cc3ccccc3)c2C1 | cell-free assay | competition with immobilised ligand | 0.1 µM | 100% |
| c1cnn2ncc(-c3ccnc(N4CCC45COC5)n3)c2c1 | binding | – | 1 µM | 89% |
